For orientation: Tmax means the time at which the peak concentration occurs.

Data set [1] is described as follows: Toxicity in NOD/SCID mouse xenografted with patient-derived breast cancer cells assessed as morphological change in heart at 5 to 15 mg/kg, […] once daily for 20 days by HE staining based assay. Particulars: in vivo, iv, dose 5-15 mg/kg, time 20 day. The format is organism-based. The essentials:
(§1)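 Female NOD-SCID mice implanted subcutaneously in the flank with about 2 mm³ TNBC PDX fragments. At about 100 mm³ tumour volume, randomised n=6/group: vehicle (PBS with 15% Cremophor EL), 5 or 15 mg/kg intraperitoneally daily. Killed at day 20; heart, liver, spleen, lung and kidney collected for morphological examination.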

Data set [2] has as its system MDA-MB-468. As to the kind of experiment: Induction of apoptosis in human MDA-MB-468 cells assessed as late apoptotic cells at 1 uM after 48 hrs by Annexin-V-FITC/propidium iodide staining based flow cytometric analysis (reference value: 1.25%). It counts as functional. A general note: Flow cytometry measures light scatter and fluorescence of single cells or particles in a stream.

Data set [3] is described as follows: Tmax in Sprague-Dawley rat at 10 mg/kg, po measured up to 24 hrs by LC-MS/MS analysis. The format is ADME, organism-based. Particulars: in vivo. The essentials: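 Male SD rats dosed orally at 10 mg/kg in DMSO/0.5% HPMC (5/95, v/v). Blood drawn at 0.25, 0.5, 1, 2, 4, 8 and 24 h for plasma. Plasma analysed by LC-MS/MS on a UPLC BEH phenyl column with 0.1% formic acid water/acetonitrile.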

The subject of data set [4] is MDA-MB-468. As to the kind of experiment: Induction of apoptosis in human MDA-MB-468 cells assessed as increase in caspase-7 cleavage at 1 uM after 48 hrs by Western blot analysis. The format is functional, cell-based. The essentials: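 Cells were treated with vehicle (0.1% DMSO) or compound, then analysed by western blot of RIPA lysates (20–50 μg protein, SDS-PAGE, PVDF) for PARP and cleaved caspase-7, with β-actin as loading control. Three independent experiments.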
In general terms: A western blot detects proteins with antibodies after separation by electrophoresis.

The test system of data set [5] is MDA-MB-231. Nature of the data set: Effect on total STAT5 level in human MDA-MB-231 cells at 0.3 to 3 uM after 3 hrs by Western blotting analysis. It counts as functional, cell-based. As to conditions: dose 0.3-3 µM. The essentials: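 Breast cancer cells were treated with vehicle (0.1% DMSO) or compound, then lysed in RIPA with PMSF and phosphatase inhibitors. 20–50 μg protein was run on 8 or 12% SDS-PAGE, blotted to PVDF, blocked in 5% BSA, probed with primary antibodies overnight at 4 °C, then HRP secondaries, with ECL detection.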

The subject of data set [6] is Breast cancer cell line. Nature of the data set: Antitumor activity against patient-derived breast cancer cells xenografted in NOD/SCID mouse assessed as reduction in pY705-STAT3 expression at 5 to 15 mg/kg, iv administered once daily for 20 days by Western blotting analysis. The format is functional, organism-based. Particulars: Homo sapiens, dose 5-15 mg/kg, time 20.0 day.

Data set [7] is described as follows: Toxicity in mouse xenografted with human MDA-MB-231-4175 cells assessed as body weight loss at 5 to 15 mg/kg, […] once daily for 20 days. The format is organism-based. Particulars: in vivo, iv, dose 5-15 mg/kg, time 20 day. The essentials:
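Female NOD-SCID mice aged 4–5 weeks, given 2×10^6–3×10^6 MDA-MB-231-4175 cells subcutaneously in the flank. At about 100 mm³ tumour volume, randomised n=6/group to vehicle (PBS with 15% Cremophor EL) or 5 or 15 mg/kg intraperitoneally daily for 20 days. Body weight tracked during treatment.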
(In general: Xenograft models place foreign cells or tissue in a host animal.)

Data set [8] has as its target T1, Signal transducer and activator of transcription 3 (Homo sapiens, UniProt P40763). Nature of the data set: Inhibition of STAT3 in human MDA-MB-468 cells assessed as downregulation of Bcl-xL expression at 0.3 to 3 uM after 24 hrs by western blot analysis. The format is cell-based. As to conditions: dose 0.3-3 µM. The essentials: (§2)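 TNBC cells given vehicle (0.1% DMSO) or graded compound levels for 24 h, lysed in RIPA with PMSF and phosphatase inhibitors. BCA-quantified lysate (20–50 µg) run on SDS-PAGE, transferred to PVDF, blocked in 5% BSA. Probed overnight at 4 °C for Bcl-xL, Mcl-1 and c-Myc, with β-actin. HRP secondary, ECL detection. Three independent experiments.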

Data set [9] has as its target T1, Signal transducer and activator of transcription 3. Nature of the data set: Inhibition of STAT3 phosphorylation at Tyr705 residue in human MDA-MB-231 cells after 3 hrs by Western blotting analysis. The format is cell-based. As to conditions: dose 0.3-3 µM.
For data set [10] the target is unchanged. Nature of the data set: Inhibition of phosphorylated STAT3 nuclear translocation in human MDA-MB-231 cells after 12 hrs by immunofluorescence analysis. The format is cell-based. Particulars: dose 0.3-3 µM. A digest of the protocol:
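MDA-MB-231 cells (constitutively active STAT3) treated with vehicle or compound for 12 h. Immunofluorescence staining with a p-STAT3-specific primary antibody and an Alexa Fluor secondary antibody.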

Data set [11] in a line: Induction of apoptosis in human MDA231-LM2-4175 cells assessed as early apoptotic cells at 3 uM after 48 hrs by Annexin-V-FITC/propidium iodide staining based flow cytometric analysis (reference value: 2.49%). The format is functional.
Data set [12] concerns the target T1, Signal transducer and activator of transcription 3. As to the kind of experiment: Inhibition of STAT3 in human HCC70 cells assessed as downregulation of c-Myc expression at 0.3 to 3 uM after 24 hrs by western blot analysis. It counts as cell-based. As to conditions: dose 0.3-3 µM. A digest of the protocol:
as §2

Data set [13] has the same target. Nature of the data set: Inhibition of STAT3 phosphorylation at Ser727 residue in human HCC70 cells at 3 uM after 3 hrs by Western blotting analysis. The format is cell-based.
The nature of data set [14]: Toxicity in NOD/SCID mouse xenografted with patient-derived breast cancer cells assessed as morphological change in spleen at 5 to 15 mg/kg, […] once daily for 20 days by HE staining based assay. It counts as organism-based. As to conditions: in vivo, iv, 480 h, dose 5-15 mg/kg, time 20 day. A digest of the protocol:
as §1

The target of data set [15] is T1, Signal transducer and activator of transcription 3. As to the kind of experiment: Inhibition of STAT3 in human MDA231-LM2-4175 cells assessed as downregulation of Bcl-xL expression at 0.3 to 3 uM after 24 hrs by western blot analysis. It counts as cell-based. Particulars: dose 0.3-3 µM. A digest of the protocol:
as §2

In data set [16] the target is T2, Signal transducer and activator of transcription 1-alpha/beta (Homo sapiens) (UniProt P42224).
T2 sequence (whole entry): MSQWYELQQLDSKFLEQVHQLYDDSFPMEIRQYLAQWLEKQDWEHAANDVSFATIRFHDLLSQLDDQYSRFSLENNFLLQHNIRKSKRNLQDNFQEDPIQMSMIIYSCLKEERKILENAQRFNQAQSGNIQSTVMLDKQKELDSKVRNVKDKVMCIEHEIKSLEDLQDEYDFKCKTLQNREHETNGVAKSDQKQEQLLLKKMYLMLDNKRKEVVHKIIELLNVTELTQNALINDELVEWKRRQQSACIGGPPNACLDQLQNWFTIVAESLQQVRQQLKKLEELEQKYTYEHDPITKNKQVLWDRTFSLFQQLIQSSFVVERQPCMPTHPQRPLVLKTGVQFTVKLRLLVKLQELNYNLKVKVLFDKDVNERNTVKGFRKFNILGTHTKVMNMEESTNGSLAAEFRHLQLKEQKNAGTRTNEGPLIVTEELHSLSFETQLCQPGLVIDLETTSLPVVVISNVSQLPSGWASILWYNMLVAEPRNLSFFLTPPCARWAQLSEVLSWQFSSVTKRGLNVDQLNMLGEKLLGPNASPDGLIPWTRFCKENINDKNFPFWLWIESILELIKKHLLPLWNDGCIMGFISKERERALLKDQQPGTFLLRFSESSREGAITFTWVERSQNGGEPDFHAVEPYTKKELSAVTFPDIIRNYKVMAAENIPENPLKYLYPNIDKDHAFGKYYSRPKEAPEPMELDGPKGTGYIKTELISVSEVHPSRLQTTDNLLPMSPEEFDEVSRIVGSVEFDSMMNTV
As to the kind of experiment: Inhibition of STAT1 phosphorylation at Y701 residue in human HCC70 cells at 0.3 to 3 uM after 3 hrs by Western blotting analysis. It counts as cell-based. Particulars: dose 0.3-3 µM.

Each structure is given as a SMILES string. Active and inactive are the calls of the source. The rule behind the calls is not given here.

T1 sequence (P40763 whole entry): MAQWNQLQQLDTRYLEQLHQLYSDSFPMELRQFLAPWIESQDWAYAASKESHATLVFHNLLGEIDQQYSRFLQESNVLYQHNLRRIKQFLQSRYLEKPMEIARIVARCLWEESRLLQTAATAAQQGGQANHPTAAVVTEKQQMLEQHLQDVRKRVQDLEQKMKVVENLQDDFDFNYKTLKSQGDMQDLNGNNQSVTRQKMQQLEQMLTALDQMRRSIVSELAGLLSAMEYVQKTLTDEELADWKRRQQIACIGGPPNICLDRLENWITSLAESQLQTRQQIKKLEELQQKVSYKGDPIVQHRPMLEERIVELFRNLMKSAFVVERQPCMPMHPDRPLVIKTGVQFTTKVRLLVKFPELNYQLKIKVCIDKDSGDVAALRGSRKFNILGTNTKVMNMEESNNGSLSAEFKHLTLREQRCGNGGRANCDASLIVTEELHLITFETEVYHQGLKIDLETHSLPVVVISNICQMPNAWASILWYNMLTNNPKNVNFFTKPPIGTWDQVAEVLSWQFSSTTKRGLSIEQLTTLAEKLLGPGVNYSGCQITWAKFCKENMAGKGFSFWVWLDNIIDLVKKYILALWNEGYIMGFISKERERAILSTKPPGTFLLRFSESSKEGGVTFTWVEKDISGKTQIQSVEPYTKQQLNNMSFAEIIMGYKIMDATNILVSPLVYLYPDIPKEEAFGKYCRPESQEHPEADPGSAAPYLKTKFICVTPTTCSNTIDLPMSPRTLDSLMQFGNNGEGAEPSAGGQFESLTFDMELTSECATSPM

`O=C(Cc1c(-c2ccccc2)nc2ccccn12)Nc1ccc2c(c1)S(=O)(=O)C=C2`: the Activity entry in data set [1] is on record as “Non-Toxic”; in [2], 16.6%; in data set [7] it was “Non-Toxic”; in data set [11], 9.5%; in data set [14], “Non-Toxic”. For the same compound, the Tmax in [3] was found to be 1.67 h. For the same compound, the outcome in data set [4] and in data set [6] was Active. Besides, in data set [5], the outcome was inactive. The inhibition entry in data set [8], in data set [12] and in data set [15] was “Active” throughout. The inhibition entry in [9] and in data set [10] was “Dose-Dependent Effect” in each case. The inhibition result in data set [13] and in [16] was “inactive” each time.

The values are drawn from ChEMBL document CHEMBL4825680, “Structure-based discovery of potent and selective small-molecule inhibitors targeting signal transducer and activator of transcription 3 (STAT3)” (Eur J Med Chem, 2021).
